The test system of data set [1] is Mus musculus. In words: Compound dose that causes lethality (acute toxicity) was determined by administering perorally in mice. Type of data set: organism-based. As to conditions: in vivo, po.
Data set [2] relates to Mus musculus. Briefly: Amphetamine antagonistic activity on peroral administration in mice; value ranges from (7.4-19.7.). Type of data set: functional.
Data set [3] deals with Mus musculus. Briefly: Pentylenetetrazole antagonistic activity on peroral administration in mice; inactive at this dose. Type of data set: functional.
Data set [4] has as its system Mus musculus. Briefly: Antidepressant activity was assessed from the ability to antagonize reserpine-induced hypothermia on peroral administration in mice;value ranges from (11.1-31.). The class given is functional.
Data set [5] relates to Mus musculus. In words: Antidepressant activity was assessed from the ability to antagonize reserpine-induced palpebral ptosis on peroral administration in mice;value ranges from (2.7-5.4.). Type of data set: functional.
The species entered for data set [6] is Sus scrofa. Briefly: Tested for in vitro reuptake inhibition of [3H]dopamine in pig striatal synaptosomes. The class given is functional. As to conditions: Brain. The essentials: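 Pig corpus striatum synaptosomes (slaughterhouse brains) take up [3H]DA (2 nM) with the compound present. Nonspecific transport is defined with benztropine and also by incubation at 0–4 °C without drug. IC50 for specific uptake by log-probit analysis over four concentrations, each in triplicate.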

The species named for data set [7] is Sus scrofa. Briefly: Tested for in vitro reuptake inhibition of [3H]norepinephrine in pig occipital synaptosomes. Type of data set: functional. The following applies: Brain. The essentials: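 [3H]NE (15 nM) uptake into occipital cortex synaptosomes from slaughterhouse pig brain, measured with the compound present. Nonspecific transport is defined with desipramine and also by incubation at 0–4 °C without drug. IC50 for specific uptake from log-probit analysis, four concentrations, each in triplicate.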

For data set [8], the species on record is Sus scrofa. In words: Tested for in vitro reuptake inhibition of [3H]-5-hydroxy tryptamine in pig frontal synaptosomes. Type of data set: functional. The following applies: Brain. An outline of the steps: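 Synaptosomes from frontal cortex of slaughterhouse pig brain take up [3H]-5-HT (4 nM) with the compound present. Nonspecific uptake is defined with chlorimipramine and also by incubating at 0–4 °C without drug. IC50 for specific uptake by log-probit analysis, four concentrations, each in triplicate.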

In data set [9] the test system is Mus musculus. In words: Antidepressant activity was assessed from the ability to antagonize reserpine-induced hypothermia on peroral administration in mice;inactive at this dose.. The class given is functional.
Data set [10] relates to Mus musculus. In words: Amphetamine antagonistic activity on peroral administration in mice; inactive at this dose. The class given is functional.
Data set [11] has as its system Mus musculus. In words: Pentylenetetrazole antagonistic activity on peroral administration in mice; inactive at this dose.. The class given is functional.
Data set [12] relates to Mus musculus. In words: Antidepressant activity was assessed from the ability to antagonize reserpine-induced palpebral ptosis on peroral administration in; inactive at this dose. Type of data set: functional.
In data set [13] the test system is Mus musculus. In words: Antidepressant activity was assessed from the ability to antagonize reserpine-induced palpebral ptosis on peroral administration in mice; Value ranges from (1.3-3.4). Type of data set: functional.
Data set [14] relates to Mus musculus. In words: Pentylenetetrazole antagonistic activity on peroral administration in mice; Value ranges from (24.5-41.4). The class given is functional.
The test system of data set [15] is Mus musculus. Briefly: Amphetamine antagonistic activity on peroral administration in mice; Value ranges from (29.4-65.9). Type of data set: functional.
Data set [16] has as its system Mus musculus. Briefly: Antidepressant activity was assessed from the ability to antagonize reserpine-induced palpebral ptosis on peroral administration in mice.;Value ranges from (0.9-3.1). The class given is functional.
Data set [17] deals with Mus musculus. In words: Antidepressant activity was assessed from the ability to antagonize reserpine-induced hypothermia on peroral administration in mice;value ranges from (13.5-19.1). The class given is functional.
Data set [18] concerns Mus musculus. Briefly: Amphetamine antagonistic activity on peroral administration in mice.;value ranges from (5.1-5.9). The class given is functional.

As a reminder, the IC50 is the concentration that gives 50% inhibition. Low values mean higher potency, high ones lower potency.

Each structure is given as a SMILES string. Where only a bound is given, the exact number is not on record here.

`CCOc1ccccc1OCC1CCCNC1` (stereo not given) came in with an LD with Mus musculus [1] of 300 mg/kg. Besides, the ED was 9.4 mg/kg in the data set on Mus musculus [2], more than 50 mg/kg in the data set with Mus musculus [3], 17 mg/kg in the data set on Mus musculus [4] and 3.7 mg/kg with Mus musculus [5]. In addition, the results for the half-inhibitory concentration (IC50) in the data set filed under Sus scrofa [6], in the data set filed under Sus scrofa [7] and in the data set listed under Sus scrofa [8] were 62 µM, 0.97 µM and 95 µM, respectively.

For the molecule `CCOc1ccccc1OCC1(OC)CCCNC1` (stereo not given), the LD with Mus musculus [1] was determined as 200 mg/kg. The ED with Mus musculus [9] is more than 25 mg/kg; with Mus musculus [10], more than 50 mg/kg; with Mus musculus [11], more than 50 mg/kg; in the data set on Mus musculus [12], more than 25 mg/kg. Besides, the results for the IC50 in the data set listed under Sus scrofa [6], in the data set listed under Sus scrofa [7] and in the data set filed under Sus scrofa [8] were 68 µM, 1.3 µM and 110 µM, respectively.

On to `CNCCCN1c2ccccc2CCc2ccccc21` [DESIPRAMINE], for which the LD with Mus musculus [1] stood at 300 mg/kg. Besides, the results for the ED in the data set with Mus musculus [13], in the data set with Mus musculus [14] and in the data set on Mus musculus [15] were 1.8 mg/kg, 33.1 mg/kg and 40.3 mg/kg, respectively. For the same molecule, the IC50 turned out to be 6.1 µM in the data set listed under Sus scrofa [6], 0.0032 µM in the data set listed under Sus scrofa [7] and 0.42 µM in the data set listed under Sus scrofa [8].

With `CCOc1ccccc1OCC1(O)CCCNC1` (stereo not given), the LD in the data set on Mus musculus [1] is 150 mg/kg. For the same molecule, the ED with Mus musculus [16] is 1.5 mg/kg; with Mus musculus [3], more than 50 mg/kg; in the data set on Mus musculus [17], 15.2 mg/kg; in the data set with Mus musculus [18] it was 5.5 mg/kg. Also, the IC50 in the data set listed under Sus scrofa [6] amounted to 20 µM; in the data set filed under Sus scrofa [7] it was 0.66 µM; in the data set listed under Sus scrofa [8], 65 µM.

In the data set with Mus musculus [1], `CCOc1ccccc1OCC1CNCCO1` (stereo not given) [VILOXAZINE] gave an LD of 600 mg/kg. Further, the IC50 in the data set filed under Sus scrofa [6] turned out to be 38 µM; in the data set filed under Sus scrofa [7] it was 0.22 µM; in the data set listed under Sus scrofa [8], 20 µM.

The record behind these values is ChEMBL document CHEMBL1123586, “3-[(2-ethoxyphenoxy)methyl]piperidine derivatives. Synthesis and antidepressant activity” (J Med Chem, 1987).
